This is an account of results in ChEMBL document CHEMBL1806378, “Osteogenic constituents from Pterospermum acerifolium Willd. flowers” (Bioorg Med Chem Lett, 2011).

Active and inactive are the calls of the source. The rule behind the calls is not given here.

Series [1] has as its system Osteoblast. The experiment in a line: Induction of osteogenesis in rat calvaria-derived primary osteoblasts assessed as increase in ALP activity after 48 hrs by bradford assay relative to control. It is filed as functional, cell-based. In short, it runs like this: (§1)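 Primary rat calvarial osteoblasts (2 × 10^3 cells) seeded and exposed to graded compound concentrations for 48 h; BMP-2 as positive control, vehicle as control. ALP measured with p-nitrophenylphosphate substrate, read at 405 nm, normalized to total protein by Bradford assay. Three independent experiments, six replicates per point; mean ± SEM, one-way ANOVA versus control.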

Series [2] concerns Osteoblast. The experiment in a line: Induction of osteogenesis in rat calvaria-derived primary osteoblasts assessed as increase in Col1 mRNA level at 100 pM after 48 hrs by quantitative PCR analysis. The class given is functional, cell-based. In short, it runs like this:
(§2)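 Primary rat calvarial osteoblasts treated 48 h at 100 pM; BMP-2, Col1 and runx2 transcript levels quantified by qPCR (optimized protocol). Four independent experiments in triplicate per treatment point; mean ± SEM compared with control.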

The test system of series [3] is Osteoblast. The experiment in a line: Induction of osteogenesis in rat calvaria-derived primary osteoblasts assessed as increase in runx2 mRNA level at 100 pM after 48 hrs by quantitative PCR analysis. It is filed as functional, cell-based. The method, boiled down:
as §2

Series [4] concerns Osteoblast. The experiment in a line: Induction of osteogenesis in rat calvaria-derived primary osteoblasts assessed as increase in BMP2 mRNA level at 100 pM after 48 hrs by quantitative PCR analysis. It is filed as functional, cell-based. In short, it runs like this:
as §2

In series [5] the test system is Osteoblast. The experiment in a line: Induction of osteogenesis in rat calvaria-derived primary osteoblasts assessed as increase in ALP activity at 100 pM after 48 hrs by bradford assay relative to control. The class given is functional, cell-based. The method, boiled down:
as §1

A further series concerns Bone marrow cell. The experiment in a line: Induction of mineralization in rat femur-derived bone marrow cells at 100 pM after 21 days by Alizarin Red S staining. The class given is functional, cell-based. In short, it runs like this: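 Rat bone marrow cells (2 × 10^5) seeded and incubated 21 days with 100 pM compound; cells fixed, stained with alizarin red-S, dye extracted and optical density measured colorimetrically. Four independent experiments in triplicate; mean ± SEM versus control.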

A short description of series [6]: Cytotoxicity against rat calvaria-derived primary osteoblasts assessed as cell viability by MTT assay. It is filed as cell-based. As to conditions: osteoblast. (Formazan colour is commonly taken as a measure of viable cells.)
Series [7] relates to Osteoblast. The experiment in a line: Induction of osteogenesis in rat calvaria-derived primary osteoblasts assessed as increase in ALP activity at 1 nM to 1 uM after 48 hrs by bradford assay relative to control. It is filed as functional, cell-based. In short, it runs like this:
as §1

Series [8] has as its system Osteoblast. The experiment in a line: Induction of osteogenesis in rat calvaria-derived primary osteoblasts assessed as increase in ALP activity at 10 pM after 48 hrs by bradford assay relative to control. The class given is functional, cell-based. In short, it runs like this:
as §1

With `O=c1cc(-c2ccc(O)c(O)c2)oc2cc(O[C@@H]3O[C@H](CO)[C@@H](O)[C@H](O)[C@H]3O)cc(O)c12`, the outcome in the series with Osteoblast [1] was inactive.

In the case of `O=C1OC(O)C=C1O` (centres undefined) [PTEROSPERMIN C], the outcome in the series with Osteoblast [2], with Osteoblast [3], with Osteoblast [4], with Osteoblast [5], in the series with Bone marrow cell and in the series on Osteoblast [8] was Active. The Activity result in series [6] is listed as “Non-toxic”. For the same compound, in the series on Osteoblast [7], the outcome was inactive.

On to `CC1=CC(=O)CC(C)(C)[C@H]1/C=C/[C@H](C)O[C@@H]1O[C@H](CO)[C@@H](O)[C@H](O)[C@H]1O`, for which the outcome with Osteoblast [1] was inactive.

With `O=c1cc(-c2cccc(O)c2)oc2cc(O)c(O[C@@H]3O[C@H](CO)[C@@H](O)[C@H](O)[C@H]3O)c(O)c12`, in the series with Osteoblast [1], the outcome was inactive.

For the compound `O=C(/C=C/c1ccc(O)cc1)OC[C@H]1O[C@@H](Oc2c(-c3ccc(O)cc3)oc3cc(O)cc(O)c3c2=O)[C@H](O)[C@@H](O)[C@@H]1O` [TILIROSIDE], the result with Osteoblast [2], with Osteoblast [3], in the series on Osteoblast [4], in the series with Osteoblast [5], in the series with Bone marrow cell and in the series on Osteoblast [8] was Active. Besides, the Activity result in series [6] is “Non-toxic”. Also, in the series with Osteoblast [7], the outcome was inactive.

For the compound `C[C@@H]1O[C@@H](O[C@H]2[C@H](Oc3cc(O)c4c(=O)cc(-c5ccc(O)c(O)c5)oc4c3)O[C@H](CO)[C@@H](O)[C@@H]2O)[C@H](O)[C@H](O)[C@H]1O`, the result in the series with Osteoblast [1] was inactive.

For `COc1cc(C(O)C(O)CO)ccc1Oc1ccc(-c2cc(=O)c3c(O)cc(O)cc3o2)cc1O` (centres undefined) [PTEROSPERMIN A], the result in the series with Osteoblast [2], with Osteoblast [3], in the series with Osteoblast [4], with Osteoblast [5], in the series on Bone marrow cell and in the series with Osteoblast [8] was Active. Moreover, in series [6], the Activity entry is listed as “Non-toxic”. Moreover, the result in the series on Osteoblast [7] was inactive.

Consider `C=C[C@@](C)(CCC=C(C)C)O[C@@H]1O[C@H](CO[C@@H]2O[C@@H](C)[C@H](O)[C@@H](O)[C@H]2O)[C@@H](O)[C@H](O)[C@H]1O`, for which, in the series on Osteoblast [1], the outcome was inactive.
